# An excerpt weighted towards active compounds, which were near 1.7% of everything screened.
# Casp6 inh: human caspase-6 inhibitors, primary screen, biochemical, VEID-R110 fluorescence, single point, set 2 | P55212 | purified caspase-6, Z-VEID-R110 cleavage fluorescence | AID 686996, 2013 | inhibition, % at 12.5 µM | 0.53% of 350,000 active;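 active = mean inhibition across replicates at least about 35%, with every replicate also reaching that limit, limit read from the data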;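 also: 0% = median of neutral control wells and 100% = no fluorescence left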
# Target sequence (P55212 24-179 limits assumed): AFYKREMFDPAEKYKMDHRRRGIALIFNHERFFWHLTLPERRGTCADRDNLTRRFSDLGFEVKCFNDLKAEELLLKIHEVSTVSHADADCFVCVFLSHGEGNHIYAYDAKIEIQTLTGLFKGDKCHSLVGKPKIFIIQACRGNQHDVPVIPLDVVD
# Target sequence (P55212 194-293 limits assumed): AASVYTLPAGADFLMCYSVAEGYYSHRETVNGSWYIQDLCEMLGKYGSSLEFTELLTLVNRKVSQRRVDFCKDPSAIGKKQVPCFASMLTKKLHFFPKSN
# SUMO1 PPI mod: modulators of SUMO1 protein-protein interactions, primary screen, biochemical, uHTS; SUMO1 binding to a labelled peptide, TR-FRET, 1 h; inhibition, % at 20 µM; 0.33% of 360,000 active; AID 602429, 2012; in the data active = inhibition above about 37%
# Target sequence (P63165 whole entry, looked up): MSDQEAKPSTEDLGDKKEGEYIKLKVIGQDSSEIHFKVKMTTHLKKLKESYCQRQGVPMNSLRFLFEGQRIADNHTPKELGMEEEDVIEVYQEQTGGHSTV
# Scp1 inh: Scp-1 phosphatase inhibitors, primary screen, biochemical, colorimetric, uHTS; Carboxy-terminal domain RNA polymerase II polypeptide A small phosphatase 1 (Homo …; Recombinant Scp1, phosphopeptide, malachite green phosphate absorbance; inhibition, % at 20 µM; 0.88% of 340,000 active; AID 493091, 2011;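 active = inhibition above about 50% at 20 µM, limit read from the data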;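 also: plate controls were DMSO wells with enzyme for no effect and wells lacking enzyme for full effect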
#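 Test system: SCP-1 phosphatase catalytic domain, residues 76-261; measured by: colorimetric phosphate reagent with accelerator and stabiliser, absorbance at 630 nm; timing: enzyme reaction 45 min at room temperature, colour 5 min, stabilisation 30 min; also added: Phosphorylated 17-residue peptide substrate; compound dosing: one concentration, 20 µM, with 1.0% DMSO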
# DNMT1 inh: human DNMT1 methyltransferase inhibitors, primary screen, biochemical, molecular beacon, fluorescence, HinP1I cleavage, uHTS; inhibition (reported as % activation of signal), % at 10 µM; 0.83% of 360,000 active; in the data active = inhibition above about 50%
# LMPTP inh: LMPTP phosphatase inhibitors, primary screen, biochemical, fluorescence intensity, uHTS; AID 651560, 2012; recombinant LMPTP-A, OMFP fluorogenic substrate; Low molecular weight phosphotyrosine protein phosphatase (Homo sapiens), P24666; 0.22% of 360,000 active; inhibition, % at 20 µM;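 active = compounds that cut the enzyme signal by at least half of the control window in the single-dose screen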;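 also: plate controls were DMSO wells with enzyme plus substrate for no effect and substrate without enzyme for full effect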
# Target sequence (P24666 whole entry, looked up): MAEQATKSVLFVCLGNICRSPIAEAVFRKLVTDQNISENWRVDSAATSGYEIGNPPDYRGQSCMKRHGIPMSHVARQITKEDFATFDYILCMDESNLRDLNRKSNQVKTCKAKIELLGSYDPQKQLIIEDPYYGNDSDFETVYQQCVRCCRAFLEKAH
#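 Assay system: LMPTP-A, protein tyrosine phosphatase of low molecular weight / Medium: pH 6.0 Bis-Tris buffer with DTT and Triton X-100 / Schedule: 50 min enzyme reaction at room temperature, protected from light / Measured by: endpoint fluorescence intensity from OMFP dephosphorylation / Read-out basis: % inhibition relative to no-enzyme and uninhibited control wells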
# STEP block: STEP phosphatase inhibitors, primary screen, biochemical, fluorescence intensity, uHTS. 0.25% of 360,000 active. inhibition, % at 20 µM. recombinant STEP, OMFP fluorogenic substrate. Tyrosine-protein phosphatase non-receptor type 5 (Homo sapiens), P54829;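 active = inhibition at 20 µM, scaled per plate between control wells, above about 37%, limit read from the data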;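 also: 0% = DMSO with enzyme and substrate and 100% = substrate only without enzyme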
#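 System: isolated STEP enzyme; schedule: 20 min enzyme reaction at room temperature, protected from light; medium: Bis-Tris buffer pH 6.0, 2.5 mM DTT, 0.005% Tween 20; signal: fluorescence, 480/540 nm; dosing: single compound dose of 20 µM, 1% DMSO final; also added: OMFP substrate, 25 µM final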
# The depositor's hits bear a star; . = no result given.
SMILES,Casp6 inh,SUMO1 PPI mod,Scp1 inh,DNMT1 inh,LMPTP inh,STEP block
COc1ccc(/C=N/n2cnc3c([nH]c4ccc(C)cc43)c2=O)cc1CN1CCCC1,-5,-15,-7,8,14,-1
CC(=O)c1ccc(NC(=O)c2ccc(NC(=O)c3ccco3)cc2)cc1,.,18,39,32,72*,86*
COc1cc(/C=C2\SC(=S)N(CC(=O)O)C2=O)ccc1OS(=O)(=O)c1ccc(C)cc1,41*,15,4,4,2,-5
C[C@@H]1CCCCO[C@@H](CN(C)Cc2ccccc2)[C@H](C)CN([C@@H](C)CO)C(=O)c2cc(NC(=O)c3ccncc3)ccc2O1,-1,.,.,.,.,.
Cc1[nH][nH]c(=O)c1C(c1ccc(-c2cccc(C(=O)O)c2)o1)c1c(C)[nH][nH]c1=O,42*,27,48,32,3,7
O=C(COC(=O)c1ccc([N+](=O)[O-])s1)NCCc1ccccc1,99*,17,2,32,-1,0
Brc1cccc(-c2nc(-c3ccncc3)no2)c1,.,2,-14,-1,0,3
COC(=O)NN=C1CCC(c2ccccc2)CC1 (stereo unspecified),-1,1,-6,-2,-1,0
Cc1nnc2c(NCCC(C)C)nc3ccccc3n12,-1,-1,-6,-1,-2,-3
CO[C@H]1CN(C)C(=O)c2ccc(NS(=O)(=O)c3cccc(Cl)c3)cc2OC[C@@H](C)NC[C@H]1C,41*,.,.,.,.,.
O=C1C=C(NCCc2cc(Br)c(O)c(Br)c2)C(=O)c2ncccc21,96*,41*,34,92*,21,46*
Cc1ccc(CNC(=O)CCS(=O)(=O)c2ccc3c(c2)oc(=O)n3C)cc1,1,-7,-4,1,-1,1
COc1cc(NC(=O)CSc2ncnc3sc4c(c23)CCCC4)c(C(=O)O)cc1OC,5,9,-4,1,-2,96*
Cc1cccc(C(=O)Oc2ccc(/C=N/NC(=O)c3ccc(O)cc3)cc2)c1,-2,-2,-7,-5,2,0
Nc1nc(=S)c2ncn(C3OC(CO)C(O)C3O)c2[nH]1 (stereo unspecified),.,19,77*,80*,26,43*
CCOC(=O)N1CCC(NC(=O)c2ccccc2C(=O)O)CC1,-3,43*,-1,1,-2,-1
O=C(Nc1ccc2oc(=O)ccc2c1)c1ccccc1[N+](=O)[O-],1,-17,-3,0,0,-1
COc1ccccc1NC(=O)CN1C(=O)COc2ccc(C)cc21,0,1,-10,-6,0,2
COc1ccc(NC(=O)NNC(=O)c2ccc(-c3ccccc3)cc2)c(OC)c1,-1,2,2,2,4,5
Cc1ccc(NC(=O)CCN2CCN(CCO)CC2)cc1Br,-20,52*,-8,1,-2,1
CCOc1ccc(/C=C2\CCCc3c2nc2ccccc2c3C(=O)O)cc1OC,.,-19,.,78*,-6,-78
Cc1ccc2nc(-c3ccc(O)c(O)c3)cn2c1,38*,7,3,13,17,0
CCc1ccc(NC(=O)C(C)Sc2nc(-c3ccco3)c(C#N)c(=O)[nH]2)cc1 (stereo unspecified),46*,4,25,13,0,4
CCOC(=O)c1c(C)c(C(=O)NCc2ccccn2)c(C)n1C,.,1,0,1,-1,-2
CCn1cc(C(=O)O)c(=O)c2cc(F)c(N3CCN(C(=O)Nc4ccccc4)CC3)cc21,.,10,-10,-2,51*,-1
SMILES,Casp6 inh,SUMO1 PPI mod,Scp1 inh,DNMT1 inh,LMPTP inh,STEP block
O=C(CCCN1C(=O)C(=Cc2ccc3c(c2)OCO3)SC1=S)Nc1ccc(C(=O)O)c(O)c1,32,-1,.,2,52*,-1
CN(C)CCNC(=O)c1cccc2[nH]c(-c3ccncc3)nc12,-5,4,2,44,-4,-3
O=C(N/N=C/c1ccc[nH]1)c1ccc(O)cc1,4,12,-6,-2,-1,-3
CC(=O)N=c1c(C#N)cc2c(=O)n3cccc(C)c3nc2n1CCCOC(C)C,6,7,-4,41,25,0
Cc1ccccc1CN1C(=O)c2ccccc2S1(=O)=O,-2,44*,-4,-2,-1,0
CCn1cc(C(=O)O)c(=O)c2cc(F)c(N3CCN(C(=S)NC(=O)c4ccc(OC)cc4)CC3)cc21,-2,6,-9,1,67*,7
O=C1C(Cl)=C(N2CCCCC2)C(=O)C(Cl)=C1c1cnc(N2CCCCC2)s1,.,11,6,84*,16,8
CN(C(=O)c1cccc(NC(=O)Cc2ccc(NC(=O)C3CCN(C(=O)C4CCC4)CC3)cc2)c1)C1CCCC1,-1,0,4,4,-1,-2
COc1ccc(Cc2c(N)nc(N)nc2N)cc1,.,-2,16,-1,27,8
CN1/C(=C/C=C/c2n(C)c3cc([N+](=O)[O-])c([N+](=O)[O-])cc3[n+]2C)C(C)(C)c2ccccc21,26,-16,.,6,58*,24
C/C(=N/NC(=O)CN1CCN(Cc2ccccc2Cl)CC1)c1cccs1,1,-1,-7,2,0,0
CCSc1nnc(NC(=O)C2CCCCC2)s1,.,-2,-1,1,-1,-4
CCc1cccc(NC(=O)c2ccc(CNc3c(N4CCCC4)c(=O)c3=O)cc2)c1,-2,49*,-4,-3,2,3
CC(C)CNC(=O)C1(C)CCCN1C(=O)Cc1cccc2ccccc12 (stereo unspecified),54*,-2,.,6,-1,-1
O=C(O)c1cc2n(n1)CCN(Cc1ccccc1Cl)C2=O,27,4,7,7,5,7
C[C@H]1CN([C@@H](C)CO)C(=O)c2cc(NC(=O)c3ccncc3)ccc2O[C@@H]1CN(C)C(=O)Nc1ccccc1,0,.,.,.,.,.
Cc1cc2c(c(=O)n1Cc1cccnc1)C(c1cccs1)C(C#N)=C(N)O2 (stereo unspecified),.,-1,-4,4,3,-1
